The source of these data is ChEMBL document CHEMBL4270612, “Discovery of dual GyrB/ParE inhibitors active against Gram-negative bacteria” (Eur J Med Chem, 2018).

Converted amounts (≈) assume the structure as drawn.

One data set concerns the target DNA gyrase subunit B (Escherichia coli, UniProt P0AES6). The data set can be described thus: Inhibition of Escherichia coli GyrB (1 to 220 residues) expressed in Escherichia coli BL21(DE3).
Settings: not given
Regarding `CCNC(=O)Nc1cc(-c2nc(C(F)(F)F)cs2)c(-c2cc(C(=O)NS(C)(=O)=O)cnc2N2C3CCC2CN(C)C3)cn1`, the half-maximal inhibitory concentration (IC50) was determined as 8 nM.

The molecule `CCNC(=O)Nc1cc(-c2nc(C(F)(F)F)cs2)c(-c2cc(C(=O)O)cnc2N2C3CCC2CN(C)C3)cn1` showed an IC50 of 6 nM.

For `CCNC(=O)Nc1cc(-c2nc(C(F)(F)F)cs2)c(-c2cc3ncccc3nc2N2CCC(N)CC2)cn1`, the IC50 is 6 nM.

`CCNC(=O)Nc1cc(-c2nc(C(F)(F)F)cs2)c(-c2cc(-c3n[nH]c(=O)o3)cnc2N2CCC(N)CC2)cn1` displayed an IC50 of 2 nM.

For the molecule `CCNC(=O)Nc1cc(-c2nc(C(F)(F)F)cs2)c(-c2cnc3cccnc3c2)cn1`, the IC50 came to 4 nM.

`CCNC(=O)Nc1cc(-c2nc(C(F)(F)F)cs2)c(-c2cc3ncccc3nc2N2[C@@H]3CC[C@H]2C[C@@H](N)C3)cn1` registered an IC50 of 3 nM.

Regarding `CCNC(=O)Nc1cc(-c2nc(C(F)(F)F)cs2)c(-c2cc(-c3nnn[nH]3)cnc2N2C3CCC2CN(C)C3)cn1`, the IC50 is 9 nM.

A further data set deals with DNA topoisomerase 4 subunit B (Escherichia coli K-12, UniProt P20083). The data set can be described thus: Inhibition of Escherichia coli ParE.
DNA topoisomerase 4 subunit B, sequence (P20083 whole entry): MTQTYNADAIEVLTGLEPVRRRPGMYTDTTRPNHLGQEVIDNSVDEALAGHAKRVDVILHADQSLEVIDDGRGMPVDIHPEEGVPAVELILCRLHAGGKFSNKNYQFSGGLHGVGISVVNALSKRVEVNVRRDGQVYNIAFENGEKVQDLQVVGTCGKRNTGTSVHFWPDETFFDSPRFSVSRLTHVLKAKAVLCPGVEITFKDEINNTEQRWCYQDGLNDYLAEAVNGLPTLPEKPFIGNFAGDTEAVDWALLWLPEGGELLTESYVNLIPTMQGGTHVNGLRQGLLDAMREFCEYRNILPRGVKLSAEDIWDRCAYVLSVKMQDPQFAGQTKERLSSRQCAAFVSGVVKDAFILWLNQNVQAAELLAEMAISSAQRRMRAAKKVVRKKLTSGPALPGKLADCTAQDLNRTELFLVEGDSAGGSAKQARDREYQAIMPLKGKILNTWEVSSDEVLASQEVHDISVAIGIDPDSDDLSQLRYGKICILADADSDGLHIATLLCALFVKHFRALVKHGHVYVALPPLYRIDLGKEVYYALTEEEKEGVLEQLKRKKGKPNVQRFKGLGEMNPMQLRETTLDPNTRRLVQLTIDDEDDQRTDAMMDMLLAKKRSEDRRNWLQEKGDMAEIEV
Settings: not given
In the case of `CCNC(=O)Nc1cc(-c2nc(C(F)(F)F)cs2)c(-c2cc(C(=O)NS(C)(=O)=O)cnc2N2C3CCC2CN(C)C3)cn1`, the IC50 was found to be 9 nM.

In turn, `CCNC(=O)Nc1cc(-c2nc(C(F)(F)F)cs2)c(-c2cc(C(=O)O)cnc2N2C3CCC2CN(C)C3)cn1` displayed an IC50 of 8 nM.

As for `CCNC(=O)Nc1cc(-c2nc(C(F)(F)F)cs2)c(-c2cc3ncccc3nc2N2CCC(N)CC2)cn1`, the IC50 was 49 nM.

`CCNC(=O)Nc1cc(-c2nc(C(F)(F)F)cs2)c(-c2cc(-c3n[nH]c(=O)o3)cnc2N2CCC(N)CC2)cn1` registered an IC50 of 23 nM.

`CCNC(=O)Nc1cc(-c2nc(C(F)(F)F)cs2)c(-c2cnc3cccnc3c2)cn1` registered an IC50 of 2010 nM.

`CCNC(=O)Nc1cc(-c2nc(C(F)(F)F)cs2)c(-c2cc3ncccc3nc2N2[C@@H]3CC[C@H]2C[C@@H](N)C3)cn1` displayed an IC50 of 24 nM.

The molecule `CCNC(=O)Nc1cc(-c2nc(C(F)(F)F)cs2)c(-c2cc(-c3nnn[nH]3)cnc2N2C3CCC2CN(C)C3)cn1` had an IC50 of 4 nM.

For a further data set, the system named is Pseudomonas aeruginosa. The data set can be described thus: Antibacterial activity against Pseudomonas aeruginosa PAO1 after 24 hrs by broth microdilution method. It is filed as functional. To be noted: PAO1, 24 h. Summed up: (§1)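 Broth microdilution per CLSI. Bacterial suspension adjusted to 1×10^6 CFU/mL in cation-adjusted Mueller–Hinton broth and mixed 1:1 with 2-fold serial compound dilutions. Final DMSO 2.5% v/v. Plates incubated at 35 °C with shaking at 140 rpm for 24 h.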
Consider `CCNC(=O)Nc1cc(-c2nc(C(F)(F)F)cs2)c(-c2cc(C(=O)NS(C)(=O)=O)cnc2N2C3CCC2CN(C)C3)cn1`, for which the MIC is greater than 50 µg/mL.

`CCNC(=O)Nc1cc(-c2nc(C(F)(F)F)cs2)c(-c2cc(C(=O)O)cnc2N2C3CCC2CN(C)C3)cn1` returned an MIC of 9 µg/mL (≈ 16 µM).

`CCNC(=O)Nc1cc(-c2nc(C(F)(F)F)cs2)c(-c2cc3ncccc3nc2N2CCC(N)CC2)cn1` displayed an MIC of 67.8 µg/mL (≈ 125 µM).

In the case of `CCNC(=O)Nc1cc(-c2nc(C(F)(F)F)cs2)c(-c2cc(-c3n[nH]c(=O)o3)cnc2N2CCC(N)CC2)cn1`, the MIC is greater than 50 µg/mL.

In the case of `CCNC(=O)Nc1cc(-c2nc(C(F)(F)F)cs2)c(-c2cnc3cccnc3c2)cn1`, the MIC is greater than 25 µg/mL.

On to `CCNC(=O)Nc1cc(-c2nc(C(F)(F)F)cs2)c(-c2cc3ncccc3nc2N2[C@@H]3CC[C@H]2C[C@@H](N)C3)cn1`, for which the minimal inhibitory concentration (MIC) was 35.5 µg/mL (≈ 62.5 µM).

As for `CCNC(=O)Nc1cc(-c2nc(C(F)(F)F)cs2)c(-c2cc(-c3nnn[nH]3)cnc2N2C3CCC2CN(C)C3)cn1`, the MIC was greater than 50 µg/mL.

In a further data set the test system is Pseudomonas aeruginosa. The data set can be described thus: Antibacterial activity against Pseudomonas aeruginosa harboring MexABCDXY deletion mutant after 24 hrs by broth microdilution method. It is filed as functional.
Settings: not given
The gist of the method:
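Broth microdilution per CLSI. Bacterial suspensions adjusted to 1×10^6 CFU/mL in cation-adjusted Mueller–Hinton broth, mixed 1:1 with 2-fold serial compound dilutions (final DMSO 2.5% v/v). Incubation 35 °C, 140 rpm, 24 h.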
In turn, `CCNC(=O)Nc1cc(-c2nc(C(F)(F)F)cs2)c(-c2cc(C(=O)NS(C)(=O)=O)cnc2N2C3CCC2CN(C)C3)cn1` gave an MIC greater than 50 µg/mL.

`CCNC(=O)Nc1cc(-c2nc(C(F)(F)F)cs2)c(-c2cc(C(=O)O)cnc2N2C3CCC2CN(C)C3)cn1`: the MIC worked out at 4.48 µg/mL (≈ 7.98 µM).

Molecule `CCNC(=O)Nc1cc(-c2nc(C(F)(F)F)cs2)c(-c2cc3ncccc3nc2N2CCC(N)CC2)cn1` showed an MIC of 0.54 µg/mL (≈ 0.995 µM).

`CCNC(=O)Nc1cc(-c2nc(C(F)(F)F)cs2)c(-c2cc(-c3n[nH]c(=O)o3)cnc2N2CCC(N)CC2)cn1` showed an MIC of 1.15 µg/mL (≈ 2 µM).

With `CCNC(=O)Nc1cc(-c2nc(C(F)(F)F)cs2)c(-c2cnc3cccnc3c2)cn1`, the MIC was greater than 25 µg/mL.

The molecule `CCNC(=O)Nc1cc(-c2nc(C(F)(F)F)cs2)c(-c2cc3ncccc3nc2N2[C@@H]3CC[C@H]2C[C@@H](N)C3)cn1` yielded an MIC of 0.56 µg/mL (≈ 0.985 µM).

Turning to `CCNC(=O)Nc1cc(-c2nc(C(F)(F)F)cs2)c(-c2cc(-c3nnn[nH]3)cnc2N2C3CCC2CN(C)C3)cn1`, the MIC was greater than 50 µg/mL.

The next data set has as its system Escherichia coli. The data set can be described thus: Antibacterial activity against Escherichia coli after 24 hrs by broth microdilution method. The class given is functional.
Settings: not given
The gist of the method: as §1
For `CCNC(=O)Nc1cc(-c2nc(C(F)(F)F)cs2)c(-c2cc(C(=O)NS(C)(=O)=O)cnc2N2C3CCC2CN(C)C3)cn1`, the MIC was greater than 50 µg/mL.

In the case of `CCNC(=O)Nc1cc(-c2nc(C(F)(F)F)cs2)c(-c2cc(C(=O)O)cnc2N2C3CCC2CN(C)C3)cn1`, the MIC turned out to be 9 µg/mL (≈ 16 µM).

Molecule `CCNC(=O)Nc1cc(-c2nc(C(F)(F)F)cs2)c(-c2cc3ncccc3nc2N2CCC(N)CC2)cn1` returned an MIC of 16.8 µg/mL (≈ 31 µM).

`CCNC(=O)Nc1cc(-c2nc(C(F)(F)F)cs2)c(-c2cc(-c3n[nH]c(=O)o3)cnc2N2CCC(N)CC2)cn1` displayed an MIC greater than 50 µg/mL.

`CCNC(=O)Nc1cc(-c2nc(C(F)(F)F)cs2)c(-c2cnc3cccnc3c2)cn1` showed an MIC greater than 25 µg/mL.

Molecule `CCNC(=O)Nc1cc(-c2nc(C(F)(F)F)cs2)c(-c2cc3ncccc3nc2N2[C@@H]3CC[C@H]2C[C@@H](N)C3)cn1` came in with an MIC of 4.54 µg/mL (≈ 7.98 µM).

`CCNC(=O)Nc1cc(-c2nc(C(F)(F)F)cs2)c(-c2cc(-c3nnn[nH]3)cnc2N2C3CCC2CN(C)C3)cn1` showed an MIC greater than 50 µg/mL.

In the next data set the test system is Escherichia coli. The data set can be described thus: Antibacterial activity against tolC deficient Escherichia coli after 24 hrs by broth microdilution method. The class given is functional.
Settings: not given
Summed up: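 Broth microdilution per CLSI guidelines. Inoculum adjusted to 1×10^6 CFU/mL in cation-adjusted Mueller–Hinton broth, added 1:1 to 2-fold serial compound dilutions; final DMSO 2.5% v/v. Plates incubated 35 °C, 140 rpm, 24 h.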
For `CCNC(=O)Nc1cc(-c2nc(C(F)(F)F)cs2)c(-c2cc(C(=O)NS(C)(=O)=O)cnc2N2C3CCC2CN(C)C3)cn1`, the MIC is greater than 50 µg/mL.

As to `CCNC(=O)Nc1cc(-c2nc(C(F)(F)F)cs2)c(-c2cc(C(=O)O)cnc2N2C3CCC2CN(C)C3)cn1`, the MIC came out at 1.12 µg/mL (≈ 1.99 µM).

With `CCNC(=O)Nc1cc(-c2nc(C(F)(F)F)cs2)c(-c2cc3ncccc3nc2N2CCC(N)CC2)cn1`, the lowest concentration to inhibit growth (MIC) was 0.54 µg/mL (≈ 0.995 µM).

`CCNC(=O)Nc1cc(-c2nc(C(F)(F)F)cs2)c(-c2cc(-c3n[nH]c(=O)o3)cnc2N2CCC(N)CC2)cn1` came in with a minimal inhibitory concentration (MIC) of 9.2 µg/mL (≈ 16 µM).

Turning to `CCNC(=O)Nc1cc(-c2nc(C(F)(F)F)cs2)c(-c2cnc3cccnc3c2)cn1`, the MIC was found to be 0.44 µg/mL (≈ 0.99 µM).

For the molecule `CCNC(=O)Nc1cc(-c2nc(C(F)(F)F)cs2)c(-c2cc3ncccc3nc2N2[C@@H]3CC[C@H]2C[C@@H](N)C3)cn1`, it took 0.56 µg/mL (≈ 0.985 µM) to inhibit growth (MIC).

In turn, `CCNC(=O)Nc1cc(-c2nc(C(F)(F)F)cs2)c(-c2cc(-c3nnn[nH]3)cnc2N2C3CCC2CN(C)C3)cn1` returned an MIC of 36 µg/mL (≈ 61.5 µM).

Tested on in a further data set: not listed separately
The data set can be described thus: Dissociation constant, acidic pKa of compound by pH metric method. The class given is physicochemical.
Settings: not given
The gist of the method:
(§2)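 Potentiometric (pH-metric) titration on an automated titrator, Gold Standard pH metric assay, run in triplicate.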
In turn, `CCNC(=O)Nc1cc(-c2nc(C(F)(F)F)cs2)c(-c2cc(C(=O)NS(C)(=O)=O)cnc2N2C3CCC2CN(C)C3)cn1` displayed a pKa of 3.2.

Turning to `CCNC(=O)Nc1cc(-c2nc(C(F)(F)F)cs2)c(-c2cc(C(=O)O)cnc2N2C3CCC2CN(C)C3)cn1`, the pKa stood at 3.5.

With `CCNC(=O)Nc1cc(-c2nc(C(F)(F)F)cs2)c(-c2cc(-c3n[nH]c(=O)o3)cnc2N2CCC(N)CC2)cn1`, the pKa stood at 6.8.

Take `CCNC(=O)Nc1cc(-c2nc(C(F)(F)F)cs2)c(-c2cc(-c3nnn[nH]3)cnc2N2C3CCC2CN(C)C3)cn1`: the pKa is 3.6.

Tested on in a further data set: not listed separately
The data set can be described thus: Dissociation constant, basic pKa of compound by pH metric method. The class given is physicochemical.
Settings: not given
Summed up: as §2
As to `CCNC(=O)Nc1cc(-c2nc(C(F)(F)F)cs2)c(-c2cc(C(=O)NS(C)(=O)=O)cnc2N2C3CCC2CN(C)C3)cn1`, the pKa turned out to be 7.6.

Take `CCNC(=O)Nc1cc(-c2nc(C(F)(F)F)cs2)c(-c2cc(C(=O)O)cnc2N2C3CCC2CN(C)C3)cn1`: the pKa worked out at 7.4.

`CCNC(=O)Nc1cc(-c2nc(C(F)(F)F)cs2)c(-c2cc(-c3n[nH]c(=O)o3)cnc2N2CCC(N)CC2)cn1` gave a pKa of 9.5.

The molecule `CCNC(=O)Nc1cc(-c2nc(C(F)(F)F)cs2)c(-c2cc(-c3nnn[nH]3)cnc2N2C3CCC2CN(C)C3)cn1` had a pKa of 7.8.

Tested on in the next data set: not listed separately
The data set can be described thus: Dissociation constant, pKa of compound by pH metric method. It is filed as physicochemical.
Settings: not given
The gist of the method:
as §2
The molecule `CCNC(=O)Nc1cc(-c2nc(C(F)(F)F)cs2)c(-c2cc3ncccc3nc2N2CCC(N)CC2)cn1` came in with a pKa of 9.3.

In turn, `CCNC(=O)Nc1cc(-c2nc(C(F)(F)F)cs2)c(-c2cc3ncccc3nc2N2[C@@H]3CC[C@H]2C[C@@H](N)C3)cn1` gave a pKa of 9.2.

Tested on in the next data set: not listed separately
The data set can be described thus: Growth inhibition of human A549 cells.
Settings: not given
The class given is cell-based.
Take `CCNC(=O)Nc1cc(-c2nc(C(F)(F)F)cs2)c(-c2cc(C(=O)O)cnc2N2C3CCC2CN(C)C3)cn1`: the GI50 is greater than 50000 nM.

The molecule `CCNC(=O)Nc1cc(-c2nc(C(F)(F)F)cs2)c(-c2cc3ncccc3nc2N2CCC(N)CC2)cn1` had a GI50 greater than 50000 nM.

Take `CCNC(=O)Nc1cc(-c2nc(C(F)(F)F)cs2)c(-c2cc3ncccc3nc2N2[C@@H]3CC[C@H]2C[C@@H](N)C3)cn1`: the GI50 is greater than 40000 nM.
